Laboratory results taken from ChEMBL document CHEMBL4513216, “Probing the Open Global Health Chemical Diversity Library for Multistage-Active Starting Points for Next-Generation Antimalarials” (ACS Infect Dis, 2020).

Experiment: Toxicity liver stage against HepG2, at 10uM
Format: cell-based
Design: test concentration 10 uM, cell line HepG2-A16-CD81EGFP
Conditions: human, HepG2-A16-CD81EGFP cells; read-out: INHIBITION
Procedure, shortened: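 Uninfected HepG2-A16-CD81EGFP cells, 3 × 10^3 per well, 1536-well, plated on prespotted compound at 10 μM final, parasite-free screening media added to match infected plates; puromycin 10 μM positive, DMSO 0.5% negative; run in parallel with 48 h PbLuc assay at 37 °C, 5% CO2; viability by CellTiter-Glo luminescence, normalized to controls.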

Structure (SMILES) | cytotoxicity at 10 µM [%]
CC(C)Oc1cccc(C(=O)C2CCCN(C(=O)c3ccnn3C)C2)c1 (configuration not stated) | 1.3
O=C(NC(c1ccccc1)c1cccnc1)C1CC1 (configuration not stated) | 2.99
O=C(NC(c1ccc(Cl)cc1)c1cccnc1)C1CC1 (configuration not stated) | -3.94
Cn1nc(C(=O)N2CCC(Oc3ccc(C#N)cn3)CC2)ccc1=O | -3.33
Cn1ccc2c(cnc3nc(-c4ccncc4)nn32)c1=O | -4.17
Cn1cc(CNS(=O)(=O)c2cc(F)ccc2F)cn1 | -0.439
Cc1nc2[nH]cnc(Nc3ccn(C)n3)c-2n1 | 18.2
Cc1cn[nH]c1C1COCCN1Cc1cscn1 (configuration not stated) | 2.67
O=S1(=O)NC(c2ccnc(N3CCCCC3)n2)=Nc2ccccc21 | 18.3
COCCNc1ncc(-c2cccc(F)c2)c(-c2nccn2C)n1 | 13.4
COc1cccc(CN2CCC(Cc3cnc(CN(C)C)cn3)CC2)c1 | -2.82
O=C1CN(C(=O)CCn2c(C(F)(F)F)cc3cccnc32)CCN1 | -13
Cc1nc(Nc2nnc(C)s2)cc(C2CCCN2c2ccncn2)n1 (configuration not stated) | -14.3
Cc1cccc(C(=O)N2C[C@@H]3CC[C@H](Oc4cccc(F)c4)[C@@H]3C2)n1 | -14.7
CC(C)CCN1CCC2(CC1)NCc1ccccc1NC2=O | 3.46
CN(C)S(=O)(=O)NC1CC(=O)N(c2ccccc2Cl)C1 (configuration not stated) | 3.57
CC(C)(C)CNC(=O)c1ccc(C(=O)O)cc1 | -8.17
Cc1[nH]nc2ncc(C(=O)N3CCN(CC(O)C(C)(C)C)CC3)cc12 (configuration not stated) | 4.41
Cc1cc(C)c(CNC(=O)NCCNc2ncccn2)c(=O)[nH]1 | -49.4
O=S(=O)(CCN1CCCCC1Cn1cccn1)c1ccccc1 (configuration not stated) | -8.66
FC(F)(F)C1CCc2nnc(CNCc3cccs3)n2C1 (configuration not stated) | 2.9

Structure (SMILES) | cytotoxicity at 10 µM [%]
NC(=O)CCCNC(=O)c1cc(Br)c2c(c1)OCCO2 | 9.31
CCN(CC)C(=O)CCCNC(=O)Cc1nc(-c2ccco2)oc1C | 1.57
Cc1cc(C2CN(CC(=O)NCc3ccco3)CCO2)ccc1F (configuration not stated) | 4.29
Cc1cc(C)n(-c2ccc(N3CCCSCC3)nc2)n1 | -2.08
COc1ccc(-c2nc(CN3CC(n4cccn4)C3)no2)cc1 | -3.08
COCCN(Cc1cccnc1)S(=O)(=O)c1ccc(F)cc1C | -5.06
CCCS(=O)(=O)N1CCC(Oc2ccc(C#N)cc2)CC1 | 3.82
CN1CC(NC(=O)CCCc2cc(Cl)sc2Cl)CCC1=O (configuration not stated) | -5.01
CCc1nc(C(=O)N2CCN(C(=O)CCc3ccccc3)CC2)c[nH]1 | 5.92
COc1cccc(CN(C)Cn2nc(C(C)(C)C)ccc2=O)c1 | 1.12
CCc1ncncc1C(=O)Nc1ccc2ccn(CCN(C)C)c2c1 | 6.11
Cc1n[nH]c(C)c1NC(=O)CN(CC(O)c1ccc(F)cc1)C1CC1 (configuration not stated) | -7.3
CCC(NC(=O)NCc1cc(Cl)ccc1OC)c1noc(C)n1 (configuration not stated) | 4.06
CCOc1ccc(OC2CCCN(c3cnn(C)c3)C2=O)cc1 (configuration not stated) | 0.118
CCN1CCOC(CNc2nccc(OC)n2)C1 (configuration not stated) | -0.572
CCC(SC)C(=O)N1CCC(n2ccnn2)CC1 (configuration not stated) | -41.5
c1ccc(CN2CCC(NCCc3ccc4c(c3)CCO4)CC2)nc1 | 3.73
CCSCCC(=O)NC1CCN(C(C)c2ccccc2)CC1 (configuration not stated) | -1.22
CCOCCC(=O)N1CC(=O)Nc2cc(Br)ccc21 | 6.87
Cc1cnn(C2CN(Cc3nnc(-c4ccccc4Cl)o3)C2)c1 | -2.76
CCC(C)(C)CC(=O)NC(C)C(=O)Nc1ccc(-n2cncn2)cc1 (configuration not stated) | 3.47

Structure (SMILES) | cytotoxicity at 10 µM [%]
COc1ccccc1N1CCC(CNCc2c(C)nn(C)c2OC)C1 (configuration not stated) | 5.28
COCCOCC(=O)N(C)Cc1ccc(OCc2cccs2)cc1 | 4.38
O=S(=O)(CC1CCCCO1)Nc1cc(F)ccc1-n1cccn1 (configuration not stated) | 7.71
Cn1c2c(c(=O)n1C)CN(C(=O)c1ccncc1F)CCC2 | -95
Cc1cnc(N2CCOC3(COCCN(c4nccs4)C3)C2)nc1 (configuration not stated) | -114
COCC(=O)NCc1cc(=O)n2c(n1)CN(Cc1cccs1)CCC2 | -96.5
Nc1ccnc(N2CCCC(CCc3ccccc3)(C(=O)O)C2)n1 (configuration not stated) | 3.33
CN(CCO)Cc1nnc(C2CCN(C(=O)c3cccn3C)CC2)n1C | -0.537
c1ccc2c(c1)CN(c1ncnc3c1CCNC3)CCO2 | 3.13
COc1ccccc1CCC(=O)N1CCCC(OCc2cccnc2)C1 (configuration not stated) | 2.98
Cc1nnc(N2CCCC(C(=O)c3cccc(Cl)c3)C2)o1 (configuration not stated) | 6.14
Cc1cccnc1CCNCC1(O)CCCN(CC2CCCCC2)C1=O (configuration not stated) | -203
O=C(NCc1noc(C2CCCO2)n1)c1cn2ccsc2n1 (configuration not stated) | -3.77
CC(C)(C)SCCNC(=O)[C@@]12CNC[C@@H]1CN(S(C)(=O)=O)C2 | 0.251
O=C(N1CCC2(CC1)[C@H](O)C[C@@H]2O)C1(c2ccccc2F)CC1 | 6.1
CNCCNc1ccc(-c2nc(-c3cccc(OC)c3OC)no2)cn1 | -2.4
CC(C)(O)c1cn(C2CCN(c3ncccc3Cl)CC2)nn1 | -46.4
Cc1cnccc1N1CCN(C[C@]2(O)CCCN3CCCC[C@@H]32)CC1 | 10.4
COc1ccc(Cc2c(O)nc(SC)n(-c3ccccc3)c2=O)cc1 | 1.76
CCn1nc(CC(C)C)cc1C(=O)N1CCC(n2cnnc2)CC1 | -7.71
OCC1CCCCN1CCCNCc1cc(O)c2cc(F)ccc2n1 (configuration not stated) | -39.2

Structure (SMILES) | cytotoxicity at 10 µM [%]
Fc1ccc(CN2CCCC3(CCN(Cc4ncc[nH]4)C3)C2)cc1F (configuration not stated) | -12
Cc1cccc(-c2ncc(CNC(C)Cc3ncccc3C)cn2)c1 (configuration not stated) | -13.2
Cc1nc(CC(=O)N(CCN2CCOCC2)Cc2ccco2)c(C)s1 | -3.71
CCOc1ncccc1C(=O)N1CCN(C)C2(CCN(C)CC2)C1 | -0.351
CCCOC1CCCN(C(=O)c2ccc(S(N)(=O)=O)cc2)C1 (configuration not stated) | -13.6
O=C(c1cnccn1)N1CCN(Cc2cscn2)CC1 | -8.36
CCn1cc(NC(=O)NCC(c2ccsc2)N(C)C)cn1 (configuration not stated) | -8.01
COCCOc1ccc(CNCC2CNc3cc(C)nn3C2)cn1 (configuration not stated) | -10.7
CCN1CCOC(CNCc2ccccc2OCc2ccccn2)C1 (configuration not stated) | -10.1
CCOc1cc(C(=O)N2CCCC(c3cc(C(N)=O)[nH]n3)C2)ccn1 (configuration not stated) | -7.37
O=c1[nH]c(CCN2CCCC(Cn3cncn3)C2)nc2ccccc12 (configuration not stated) | -8.62
Cc1cc(C)n(CC2CN(Cc3nc(-c4ccoc4)no3)CCO2)n1 (configuration not stated) | -8.13
CCN1C(=O)CCC12CCC(NC(=O)NCc1cccnc1)CC2 (configuration not stated) | -104
Cc1ccc(CN2CCC3(CCCN3S(C)(=O)=O)CC2)s1 | -113
CN(C)C[C@@H]1C[C@@H]2CN(C(=O)c3ccoc3)CC[C@@H]2N1CC1CC1 | 6.71
COCCN1CCCn2c(nc(CNS(C)(=O)=O)cc2=O)C1 | -110
COCC(=O)NCc1cc(=O)n2c(n1)CN(Cc1ccccc1)CCC2 | -103
Cc1nnc(CN2CCC3(CCC(=O)N(C4CCC(O)CC4)C3)CC2)o1 (configuration not stated) | -8.23
CC(C)(C)c1ccc(OCC(N)=O)c(CN2C[C@H]3CC(O)C[C@H]3C2)c1 (some centres not stated) | -5.28
